This is an account of results in ChEMBL document CHEMBL1156338 (J Med Chem, 2010).

One data set concerns THP-1. Put plainly: Inhibition of LPS-induced TNFalpha production in human THP1 cells after 3 hrs. The format is functional, cell-based. The essentials: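 THP-1 cells at 1.5 x 10^6/mL in RPMI 1640, 10% heat-inactivated FBS, NEAA, 30 μM βME. 3-fold serial compound dilutions in DMSO, then LPS stimulation for 3 h at 37 C, 5% CO2. Secreted TNF-alpha read by electrochemiluminescent immunoassay; percent of DMSO control; IC50 is the mean of at least three independent curves.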

The subject of the next data set is Blood. Put plainly: Inhibition of IL-8 production in TNFalpha challenged human whole blood after 16 to 18 hrs. It counts as functional, tissue-based. A digest of the protocol:
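Heparinized blood from healthy nonmedicated donors, 50% final in RPMI 1640 with 10% human AB serum. Ten-point compound titration preincubated 1 h at 37 C, 5% CO2, then TNF-alpha 1 nM final added for 16-18 h. Plasma IL-8 measured by electrochemiluminescent antibody sandwich assay; IC50 is the mean of at least three independent dose-response curves.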

The nature of data set [1]: AUC (0 to infinity) in Sprague-Dawley rat at 2 mg/kg, po. The format is ADME, organism-based. Also noted: time infinity, dose 2 mg/kg, route oral. Particulars: plasma.
The target of data set [2] is T1, Mitogen-activated protein kinase 14 (Homo sapiens, UniProt Q16539). Put plainly: Inhibition of human recombinant p38alpha-mediated […] phosphorylation after 1 hr by HTRF assay. In general terms: TR-FRET usually uses a lanthanide donor and a delayed reading to cut background.
Data set [3] can be described thus: Volume of distribution at steady state in Sprague-Dawley rat at 2 mg/kg, iv. Also noted: dose 2 mg/kg, route intravenous. Particulars: in vivo, read-out: Vdss. It counts as ADME, organism-based.
Data set [4] in a line: Clearance in Sprague-Dawley rat at 2 mg/kg, iv. The format is ADME, organism-based. Also noted: dose 2 mg/kg, route intravenous. Particulars: in vivo.
The nature of data set [5]: Half life in Sprague-Dawley rat at 2 mg/kg, iv. The note with it: in vivo. Also noted: dose 2 mg/kg, route intravenous. It counts as ADME, organism-based.
Data set [6] in a line: Oral bioavailability in Sprague-Dawley rat at 2 mg/kg. Particulars: in vivo. The format is ADME, organism-based.
Data set [7] deals with T1, Mitogen-activated protein kinase 14. Put plainly: Binding affinity to p38alpha by scintillation proximity assay. (In general: SPA uses beads or plates that emit light when radiolabelled molecules are held near them.)
Data set [8] has as its target Tyrosine-protein kinase Lck (Homo sapiens, UniProt P06239). The experiment in a line: Binding affinity to Lck by scintillation proximity assay.
In data set [9] the target is Mast/stem cell growth factor receptor Kit (Homo sapiens, UniProt P10721). Put plainly: Binding affinity to c-Kit by scintillation proximity assay.
Data set [10] addresses Vascular endothelial growth factor receptor 2 (Homo sapiens, UniProt P35968). The experiment in a line: Binding affinity to Kdr by scintillation proximity assay.
The next data set has as its target Cytochrome P450 3A4 (Homo sapiens, UniProt P08684). The experiment in a line: Inhibition of CYP3A4. The format is ADME.
In data set [11] the target is T2, Nuclear receptor subfamily 1 group I member 2 (Homo sapiens, UniProt O75469).
T2 sequence (O75469 whole entry): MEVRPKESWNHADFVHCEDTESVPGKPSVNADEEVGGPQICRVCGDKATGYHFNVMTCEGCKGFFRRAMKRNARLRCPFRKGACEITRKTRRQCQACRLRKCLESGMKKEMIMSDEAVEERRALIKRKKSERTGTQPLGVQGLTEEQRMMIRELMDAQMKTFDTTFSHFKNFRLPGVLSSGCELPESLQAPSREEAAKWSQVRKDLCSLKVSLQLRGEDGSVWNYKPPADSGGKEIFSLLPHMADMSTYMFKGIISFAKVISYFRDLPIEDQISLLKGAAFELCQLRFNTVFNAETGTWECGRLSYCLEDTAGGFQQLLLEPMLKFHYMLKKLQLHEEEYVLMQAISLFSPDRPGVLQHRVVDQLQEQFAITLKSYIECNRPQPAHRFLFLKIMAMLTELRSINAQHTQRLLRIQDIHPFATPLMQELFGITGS
The experiment in a line: Transactivation of human PXR expressed in HepG2 cells after 24 hrs by luciferase reporter gene assay. The format is cell-based. The note with it: hepg2, 24 h. A digest of the protocol: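 HepG2 cells transfected with a CYP3A4-promoter luciferase reporter and human PXR cDNA. Compound added from DMSO stocks to final 2 and 10 μM in buffer and incubated 24 h. Luciferase activity read by chemiluminescence and reported as percent of the rifampin (10 μM) positive control.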
A general note: In a reporter assay the amount or activity of a reporter protein is the signal.

A short description of data set [12]: in vitro. Particulars: human, Caco-2.
Data set [13] is described as follows: Plasma protein binding in rat by ultrafiltration method. It counts as ADME, cell-free. The note with it: read-out: PPB (converted).
Data set [14] in a line: Plasma protein binding in human by ultrafiltration method. It counts as ADME, cell-free. Particulars: read-out: PPB (converted).
Data set [15] in a line: in vitro. Particulars: human, Caco-2. This is another data set of the same source.
Setting [16] is: Homo sapiens, THP-1, 3 h, read-out: IC50.
The mark [17] stands for this setting: Homo sapiens, Blood, read-out: IC50.

Each structure is given as a SMILES string.

T1 sequence (Q16539 whole entry): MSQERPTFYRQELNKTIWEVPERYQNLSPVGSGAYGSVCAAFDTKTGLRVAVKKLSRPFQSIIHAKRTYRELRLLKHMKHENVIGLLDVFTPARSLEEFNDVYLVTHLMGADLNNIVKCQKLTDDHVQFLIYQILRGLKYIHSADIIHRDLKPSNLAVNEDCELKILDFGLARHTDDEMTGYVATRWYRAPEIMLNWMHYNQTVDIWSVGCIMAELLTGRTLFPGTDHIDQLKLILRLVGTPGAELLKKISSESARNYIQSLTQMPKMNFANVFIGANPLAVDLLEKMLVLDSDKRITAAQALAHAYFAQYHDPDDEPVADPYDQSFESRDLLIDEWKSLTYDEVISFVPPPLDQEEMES
Sequence of Vascular endothelial growth factor receptor 2 (P35968 whole entry): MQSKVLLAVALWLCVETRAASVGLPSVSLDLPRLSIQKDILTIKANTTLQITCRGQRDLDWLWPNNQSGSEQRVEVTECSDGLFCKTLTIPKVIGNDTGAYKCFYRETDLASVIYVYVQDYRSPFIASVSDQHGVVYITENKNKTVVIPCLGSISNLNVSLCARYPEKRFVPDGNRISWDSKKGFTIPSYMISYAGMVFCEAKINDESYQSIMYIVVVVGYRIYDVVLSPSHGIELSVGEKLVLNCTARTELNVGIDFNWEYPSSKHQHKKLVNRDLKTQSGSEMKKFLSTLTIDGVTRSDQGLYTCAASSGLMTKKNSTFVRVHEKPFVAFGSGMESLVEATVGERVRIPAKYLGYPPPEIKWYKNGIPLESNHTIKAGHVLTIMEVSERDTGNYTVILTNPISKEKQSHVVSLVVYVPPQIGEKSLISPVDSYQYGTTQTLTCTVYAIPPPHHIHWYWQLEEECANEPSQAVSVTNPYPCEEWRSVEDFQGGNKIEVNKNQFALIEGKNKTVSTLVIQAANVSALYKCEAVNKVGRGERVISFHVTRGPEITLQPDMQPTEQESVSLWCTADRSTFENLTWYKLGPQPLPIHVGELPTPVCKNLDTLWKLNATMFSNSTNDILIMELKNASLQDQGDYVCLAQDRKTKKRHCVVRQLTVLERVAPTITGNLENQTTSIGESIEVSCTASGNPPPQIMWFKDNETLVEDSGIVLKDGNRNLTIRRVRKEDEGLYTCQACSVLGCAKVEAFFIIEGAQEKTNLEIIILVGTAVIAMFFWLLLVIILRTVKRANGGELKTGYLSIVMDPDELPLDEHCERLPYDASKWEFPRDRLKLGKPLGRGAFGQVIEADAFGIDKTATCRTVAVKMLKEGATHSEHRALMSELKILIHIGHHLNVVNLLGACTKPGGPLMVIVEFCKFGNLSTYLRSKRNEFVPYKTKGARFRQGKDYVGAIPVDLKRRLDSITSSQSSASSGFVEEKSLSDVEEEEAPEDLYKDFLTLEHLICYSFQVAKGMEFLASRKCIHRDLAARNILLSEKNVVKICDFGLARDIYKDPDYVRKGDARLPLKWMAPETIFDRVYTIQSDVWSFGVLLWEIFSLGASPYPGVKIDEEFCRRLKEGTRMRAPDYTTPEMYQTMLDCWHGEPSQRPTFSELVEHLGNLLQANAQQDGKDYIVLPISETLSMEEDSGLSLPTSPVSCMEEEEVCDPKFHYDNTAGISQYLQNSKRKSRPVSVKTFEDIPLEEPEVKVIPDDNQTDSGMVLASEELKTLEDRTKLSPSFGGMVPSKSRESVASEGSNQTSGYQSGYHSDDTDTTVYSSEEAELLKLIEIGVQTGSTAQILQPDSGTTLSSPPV
Sequence of Mast/stem cell growth factor receptor Kit (P10721 whole entry): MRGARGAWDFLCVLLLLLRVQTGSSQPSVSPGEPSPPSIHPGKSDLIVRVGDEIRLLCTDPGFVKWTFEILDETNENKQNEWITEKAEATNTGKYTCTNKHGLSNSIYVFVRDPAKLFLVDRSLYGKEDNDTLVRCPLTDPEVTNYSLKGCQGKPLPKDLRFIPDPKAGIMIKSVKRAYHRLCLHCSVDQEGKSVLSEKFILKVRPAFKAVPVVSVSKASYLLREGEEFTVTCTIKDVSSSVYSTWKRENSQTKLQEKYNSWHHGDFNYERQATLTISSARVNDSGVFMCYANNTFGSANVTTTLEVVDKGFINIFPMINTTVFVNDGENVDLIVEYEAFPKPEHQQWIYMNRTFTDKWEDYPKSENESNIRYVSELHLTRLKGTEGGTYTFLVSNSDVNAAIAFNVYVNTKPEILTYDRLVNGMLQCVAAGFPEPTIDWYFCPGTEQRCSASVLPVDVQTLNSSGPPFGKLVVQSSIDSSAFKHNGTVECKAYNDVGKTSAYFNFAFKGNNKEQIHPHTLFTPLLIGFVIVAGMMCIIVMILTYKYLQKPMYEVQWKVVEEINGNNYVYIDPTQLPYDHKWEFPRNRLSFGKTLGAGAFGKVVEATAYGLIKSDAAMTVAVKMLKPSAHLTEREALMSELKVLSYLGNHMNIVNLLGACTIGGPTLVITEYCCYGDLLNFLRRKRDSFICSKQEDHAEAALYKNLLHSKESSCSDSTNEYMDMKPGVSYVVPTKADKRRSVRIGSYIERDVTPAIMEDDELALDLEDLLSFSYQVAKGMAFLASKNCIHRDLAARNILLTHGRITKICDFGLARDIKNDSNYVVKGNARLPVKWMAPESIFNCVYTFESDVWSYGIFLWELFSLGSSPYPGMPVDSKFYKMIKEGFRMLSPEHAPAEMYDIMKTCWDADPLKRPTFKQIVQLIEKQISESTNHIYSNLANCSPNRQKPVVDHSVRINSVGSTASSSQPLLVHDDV
Sequence of Tyrosine-protein kinase Lck (P06239 whole entry): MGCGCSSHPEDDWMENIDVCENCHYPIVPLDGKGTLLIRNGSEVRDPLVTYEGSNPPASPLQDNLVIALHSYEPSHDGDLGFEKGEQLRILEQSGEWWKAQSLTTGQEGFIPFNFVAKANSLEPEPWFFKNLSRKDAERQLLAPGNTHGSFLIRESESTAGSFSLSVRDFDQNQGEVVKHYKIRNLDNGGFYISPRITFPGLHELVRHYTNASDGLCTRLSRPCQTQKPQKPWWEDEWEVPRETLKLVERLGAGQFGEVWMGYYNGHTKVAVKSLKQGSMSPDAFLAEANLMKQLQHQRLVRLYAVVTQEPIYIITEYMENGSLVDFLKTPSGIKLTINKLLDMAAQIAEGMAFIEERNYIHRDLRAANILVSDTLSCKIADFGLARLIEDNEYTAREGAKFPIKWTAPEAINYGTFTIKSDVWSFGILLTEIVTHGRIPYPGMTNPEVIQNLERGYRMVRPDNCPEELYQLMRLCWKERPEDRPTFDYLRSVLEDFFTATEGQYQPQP
Sequence of Cytochrome P450 3A4 (P08684 whole entry): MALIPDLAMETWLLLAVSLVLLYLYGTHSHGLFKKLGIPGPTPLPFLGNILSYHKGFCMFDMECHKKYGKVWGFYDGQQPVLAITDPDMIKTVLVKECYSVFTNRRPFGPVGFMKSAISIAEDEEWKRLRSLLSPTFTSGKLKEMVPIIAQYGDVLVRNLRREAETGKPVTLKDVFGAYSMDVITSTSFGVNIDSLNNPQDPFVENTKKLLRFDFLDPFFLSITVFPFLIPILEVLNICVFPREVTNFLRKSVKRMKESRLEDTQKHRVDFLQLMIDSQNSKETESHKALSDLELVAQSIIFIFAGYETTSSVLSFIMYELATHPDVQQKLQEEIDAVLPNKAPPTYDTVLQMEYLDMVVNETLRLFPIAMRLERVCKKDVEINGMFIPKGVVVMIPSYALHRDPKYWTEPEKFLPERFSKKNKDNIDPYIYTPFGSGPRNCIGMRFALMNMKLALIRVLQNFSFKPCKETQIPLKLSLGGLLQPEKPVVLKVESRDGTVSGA

The term IC50 denotes the concentration that gives 50% inhibition. In general, AUC(0-inf) refers to the area under the concentration-time curve extrapolated to infinity. High values mean high exposure, low ones low exposure. The term Ki denotes a measure of affinity in units of concentration, obtained from inhibition or displacement. For orientation: clearance means a measure of how efficiently the substance is removed, as volume per time. A lower clearance goes with inefficient removal. For orientation: half-life means the time needed for the level to fall by half in the phase considered. Higher therefore signals slow decline. For orientation: bioavailability means the share of a dose that reaches the circulation, judged against a reference dose that is usually intravenous. A lower bioavailability goes with little systemic uptake. Take `Cc1ccc(C(N)=O)cc1-c1cc2cnn(-c3c(F)cccc3F)c2n(C)c1=O`: the IC50 with THP-1 (setting [16]) is 3.9 nM; with Blood (setting [17]), 6.4 nM. The compound also came in with an AUC(0-inf) in data set [1] of 2390 ng·h/mL. Further, the inhibition constant Ki in data set [2] turned out to be 1.5 nM. Moreover, the Vd in [3] worked out at 1.1 L/kg. For the same compound, the clearance in data set [4] is 5.2 mL/min/kg. In addition, in data set [5], the half-life was 144 min. The compound further yielded a bioavailability in data set [6] of 37%.
The Kd is a measure of binding affinity in units of concentration. A high value points to lower affinity. In the case of `Cc1ccc(C(=O)NC2CC2)cc1-c1ccc2c(-c3ccccc3F)nncc2c1`, the Kd in data set [7] is 0.05 nM; in [8], 0.53 µM; in data set [9], 2.4 nM; in data set [10], 0.32 µM.
For the compound `CCn1c(=O)c(-c2cc(C(=O)NC3CC3)ccc2C)cc2cnn(-c3ccc(F)cc3F)c21`, the figures for the IC50 in the data set on THP-1 (setting [16]), in the data set on Blood (setting [17]) and on Cytochrome P450 3A4 were 0.5 nM, 2.4 nM and 1600 nM, respectively. In addition, the Ki in [2] was determined as 0.6 nM. The Activity entry in [11] is recorded as “Not Active”.
Consider `Cc1ccc(C(=O)NC2CC2)cc1-c1cc2cnn(-c3ncccc3C(F)(F)F)c2n(C)c1=O`, for which the half-inhibitory concentration (IC50) in the data set on THP-1 (setting [16]) stood at 14.4 nM; with Blood (setting [17]), 24 nM. The Ki in data set [2] turned out to be 2.3 nM.
Consider `Cc1c(F)cc(C(=O)NC2CC2)cc1-c1cc2cnn(-c3c(F)cccc3F)c2n(C)c1=O`, for which the half-maximal inhibitory concentration (IC50) with THP-1 (setting [16]) was 0.4 nM; in the data set with Blood (setting [17]) it was 1.7 nM. Moreover, the Ki in data set [2] was determined as 0.8 nM.
The corresponding values for `Cc1ccc(C(=O)NC2(C)CC2)cc1-c1cc2cnn(-c3c(F)cccc3F)c2n(C)c1=O` are 2.7 nM, 11 nM and 1.7 nM.
As to `Cc1ccc(C(=O)NC2CC2)cc1-c1cc2cnn(-c3ccccc3F)c2n(C)c1=O`, the dissociation constant Kd in data set [7] came out at 0.18 nM; in [8], 40 µM; in data set [9] it was 1700 nM; in data set [10] it was 40 µM.
For the compound `Cc1ccc(C(=O)O)cc1-c1cc2cnn(-c3c(F)cccc3F)c2n(C)c1=O`, the half-inhibitory concentration (IC50) in the data set on THP-1 (setting [16]) is 631 nM; in the data set with Blood (setting [17]) it was > 2500 nM. In data set [2], the inhibition constant (Ki) was 458 nM.
In general, Papp B→A refers to the apparent permeability from the basolateral to the apical side of a cell layer. As usually defined, the Papp A→B is how fast a substance crosses the layer from the apical side. Lower therefore signals poor permeation. With `Cc1ccc(C(=O)NC2CC2)cc1-c1cc2cnn(-c3ccc(F)cc3F)c2n(C)c1=O`, the results for the dissociation constant (Kd) in data set [8], in data set [9] and in data set [10] were 40 µM, 13000 nM and 40 µM, respectively. Besides, the IC50 is 1.5 nM in the data set on THP-1 (setting [16]) and 3.9 nM in the data set on Blood (setting [17]). The area under the curve AUC(0-inf) in [1] was found to be 5120 ng·h/mL. Further, the Vd in [3] came out at 1.69 L/kg. Besides, the clearance in data set [4] was 2.88 mL/min/kg. The compound also showed a half-life in data set [5] of 462 min. For the same compound, in data set [6], the bioavailability worked out at 73%. Besides, the basolateral-to-apical permeability (Papp B→A) in the data set “in vitro [12]” stood at 29 ×10⁻⁶ cm/s. Moreover, the fraction unbound in [13] is 0.075; in data set [14], 0.07. In the data set “in vitro [15]”, the apical-to-basolateral permeability (Papp A→B) was found to be 20 ×10⁻⁶ cm/s.
`Cc1ccc(C(=O)Nc2ccon2)cc1-c1cc2cnn(-c3c(F)cccc3F)c2n(C)c1=O`: the IC50 in the data set on THP-1 (setting [16]) stood at 0.3 nM; in the data set on Blood (setting [17]), 1.5 nM. Besides, the Ki in [2] amounted to 1 nM.
The corresponding values for `Cc1ccc(C(=O)NC2CC2)cc1-c1cc2c(C)nn(-c3c(F)cccc3F)c2n(C)c1=O` are 2.7 nM, 40 nM and 8 nM.
The like results for `Cc1ccc(C(=O)NC2CC2)cc1-c1cc2cnn(-c3ccccc3C)c2n(C)c1=O` were, in that order, 4 nM, 12.1 nM and 1.9 nM.
The like results for `Cc1ccc(C(=O)NC2CC2)cc1-c1cc2cnn(-c3ccccc3Cl)c2n(C)c1=O` were, in that order, 1.1 nM, 8.7 nM and 0.9 nM.
Turning to `Cn1c(=O)c(-c2cc(C(=O)NC3CC3)ccc2Cl)cc2cnn(-c3c(F)cccc3F)c21`, in the data set with THP-1 (setting [16]), the IC50 is 0.9 nM. The same compound gave an AUC(0-inf) in data set [1] of 8860 ng·h/mL. In addition, in data set [3], the Vd was 1.47 L/kg. In data set [4], this compound had a clearance of 2.75 mL/min/kg. In addition, the half-life in data set [5] was 378 min. In addition, the bioavailability in data set [6] is 73%. For the same compound, the fraction unbound in data set [13] is 0.032; in data set [14], 0.038.
Consider `CNc1noc2c(-c3cc4cnn(-c5c(F)cccc5F)c4n(C)c3=O)c(C)ccc12`, for which the IC50 in the data set on THP-1 (thp-1) stood at 1.2 nM; with Blood, 5.4 nM. The compound also showed a total exposure AUC(0-inf) in data set [1] of 515 ng·h/mL. Also, in data set [2], the inhibitory constant (Ki) was 2 nM. Further, in [3], the Vd was 1.89 L/kg. This compound gave a clearance in data set [4] of 17.6 mL/min/kg. The compound further gave a half-life in data set [5] of 210 min. Also, in data set [6], the bioavailability came out at 27%.
Turning to `Cc1ccc(C(=O)NC2CC2)cc1-c1cc2cnn(-c3cc(F)ccc3F)c2n(C)c1=O`, the IC50 in the data set on THP-1 (setting [16]) stood at 1.6 nM; in the data set on Blood (setting [17]), 3.7 nM. For the same compound, the AUC(0-inf) in data set [1] is 782 ng·h/mL. In [2], the inhibition constant (Ki) came to 1.9 nM. In data set [3], the Vd worked out at 0.955 L/kg. The compound also showed a clearance in [4] of 4.12 mL/min/kg. The half-life in data set [5] was 132 min. The compound further had a bioavailability in [6] of 10%.
